{"source": "ChEMBL document CHEMBL4602707", "about": "“Synthesis and Structure-Activity Relationship of Pyxinol Derivatives as Novel Anti-Inflammatory Agents” (ACS Med Chem Lett, 2020)", "note": "The source made the active and inactive calls. The calls are words filed in the database; no cut-off is given here.", "data": [{"tested_on": "RAW264.7", "experiment": "Inhibition of LPS-stimulated NFkappaB activation in mouse RAW264.7 cells assessed as reduction in LPS-induced IkappaB degradation at 20 uM after 2 hrs by Western blot analysis", "type": "cell-based", "conditions": "not given", "how_it_was_run": "(§1)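 RAW264.7 cells co-treated 2 h with LPS (1 μg/mL) plus test agent (10, 20, 30 μM) or hydrocortisone sodium succinate (20 μM). IκB phosphorylation and degradation assessed as NF-κB pathway read-out. Mean ± SD, n = 3; significance versus LPS-stimulated group.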", "values": [{"molecule": "C[C@]12CCC(=O)C=C1CC[C@@H]1[C@@H]2[C@@H](O)C[C@@]2(C)[C@H]1CC[C@]2(O)C(=O)COC(=O)CCC(=O)O", "inhibition": "Active"}]}, {"tested_on": "RAW264.7", "experiment": "Cytotoxicity against LPS-stimulated mouse RAW264.7 cells at 20 uM after 24 hrs by MTT assay", "type": "cell-based", "conditions": "raw264.7, 24 h", "how_it_was_run": "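RAW264.7 cells co-treated with test agent (20 μM) and LPS (1 μg/mL) for 24 h; survival read by MTT. Mean ± SD, n = 3; significance versus control group.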", "values": [{"molecule": "CC(C)(O)[C@@H]1CC[C@@](C)([C@H]2CC[C@]3(C)[C@@H]2[C@H](O)C[C@@H]2[C@@]4(C)CC[C@H](N)C(C)(C)[C@@H]4CC[C@]23C)O1", "Activity": "Non-Toxic"}, {"molecule": "CC(C)(O)[C@H]1CC[C@@](C)([C@H]2CC[C@]3(C)[C@@H]2[C@H](O)C[C@@H]2[C@@]4(C)CC[C@H](N)C(C)(C)[C@@H]4CC[C@]23C)O1", "Activity": "Non-Toxic"}, {"molecule": "CC(C)(O)[C@H]1CC[C@@](C)([C@H]2CC[C@]3(C)[C@@H]2[C@@H](N)C[C@@H]2[C@@]4(C)CC[C@H](O)C(C)(C)[C@@H]4CC[C@]23C)O1", "Activity": "Toxic"}, {"molecule": "CC(C)(O)[C@H]1CC[C@@](C)([C@H]2CC[C@]3(C)[C@@H]2C(=N)C[C@@H]2[C@@]4(C)CC[C@H](O)C(C)(C)[C@@H]4CC[C@]23C)O1", "Activity": "Non-Toxic"}, {"molecule": "CC(C)(O)[C@@H]1CC[C@@](C)([C@H]2CC[C@]3(C)[C@@H]2[C@H](O)C[C@@H]2[C@@]4(C)CC[C@H](O)C(C)(C)[C@@H]4CC[C@]23C)O1", "Activity": "Non-Toxic"}, {"molecule": "CC(C)(O)[C@H]1CC[C@@](C)([C@H]2CC[C@]3(C)[C@@H]2[C@H](O)C[C@@H]2[C@@]4(C)CC/C(=N\\O)C(C)(C)[C@@H]4CC[C@]23C)O1", "Activity": "Non-Toxic"}, {"molecule": "CC(C)(O)[C@H]1CC[C@@](C)([C@H]2CC[C@]3(C)[C@@H]2/C(=N/O)C[C@@H]2[C@@]4(C)CC[C@H](O)C(C)(C)[C@@H]4CC[C@]23C)O1", "Activity": "Non-Toxic"}, {"molecule": "CC(C)(O)[C@H]1CC[C@@](C)([C@H]2CC[C@]3(C)[C@@H]2[C@H](O)C[C@@H]2[C@@]4(C)CCC(=O)C(C)(C)[C@@H]4CC[C@]23C)O1", "Activity": "Non-Toxic"}]}, {"tested_on": "RAW264.7", "experiment": "Antiinflammatory activity in mouse RAW264.7 cells assessed as inhibition of LPS-induced NO production at 20 uM after 24 hrs by Griess method", "type": "functional, cell-based", "conditions": "not given", "how_it_was_run": "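RAW264.7 cells co-treated with test agent (20 μM) and LPS (1 μg/mL) for 24 h. NO released to medium measured by Griess assay. Hydrocortisone sodium succinate (20 μM) positive control. Mean ± SD, n = 3; significance versus control.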", "values": [{"molecule": "CC(C)(O)[C@@H]1CC[C@@](C)([C@H]2CC[C@]3(C)[C@@H]2[C@H](O)C[C@@H]2[C@@]4(C)CC[C@H](N)C(C)(C)[C@@H]4CC[C@]23C)O1", "inhibition": "Active"}, {"molecule": "CC(C)(O)[C@H]1CC[C@@](C)([C@H]2CC[C@]3(C)[C@@H]2[C@H](O)C[C@@H]2[C@@]4(C)CC[C@H](N)C(C)(C)[C@@H]4CC[C@]23C)O1", "inhibition": "Active"}, {"molecule": "CC(C)(O)[C@H]1CC[C@@](C)([C@H]2CC[C@]3(C)[C@@H]2C(=N)C[C@@H]2[C@@]4(C)CC[C@H](O)C(C)(C)[C@@H]4CC[C@]23C)O1", "inhibition": "inactive"}, {"molecule": "CC(C)(O)[C@@H]1CC[C@@](C)([C@H]2CC[C@]3(C)[C@@H]2[C@H](O)C[C@@H]2[C@@]4(C)CC[C@H](O)C(C)(C)[C@@H]4CC[C@]23C)O1", "inhibition": "inactive"}, {"molecule": "CC(C)(O)[C@H]1CC[C@@](C)([C@H]2CC[C@]3(C)[C@@H]2[C@H](O)C[C@@H]2[C@@]4(C)CC/C(=N\\O)C(C)(C)[C@@H]4CC[C@]23C)O1", "inhibition": "Active"}, {"molecule": "CC(C)(O)[C@H]1CC[C@@](C)([C@H]2CC[C@]3(C)[C@@H]2/C(=N/O)C[C@@H]2[C@@]4(C)CC[C@H](O)C(C)(C)[C@@H]4CC[C@]23C)O1", "inhibition": "inactive"}, {"molecule": "CC(C)(O)[C@H]1CC[C@@](C)([C@H]2CC[C@]3(C)[C@@H]2[C@H](O)C[C@@H]2[C@@]4(C)CCC(=O)C(C)(C)[C@@H]4CC[C@]23C)O1", "inhibition": "Active"}]}, {"tested_on": "RAW264.7", "experiment": "Antiinflammatory activity in mouse RAW264.7 cells assessed as reduction in LPS-stimulated TNF alpha secretion preincubated for 2 hrs followed by LPS addition and measured after 4 hrs by ELISA", "type": "functional, cell-based", "conditions": "not given", "how_it_was_run": "(§2)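 RAW264.7 cells pretreated 2 h with test agent (10, 20, 30 μM) or hydrocortisone sodium succinate (20 μM), then LPS (1 μg/mL) for 4 h. TNF-α and IL-6 production measured. Mean ± SD, n = 3; significance versus control group.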", "values": [{"molecule": "CC(C)(O)[C@H]1CC[C@@](C)([C@H]2CC[C@]3(C)[C@@H]2[C@H](O)C[C@@H]2[C@@]4(C)CC/C(=N\\O)C(C)(C)[C@@H]4CC[C@]23C)O1", "Activity": "Dose-dependent effect"}]}, {"tested_on": "RAW264.7", "experiment": "Antiinflammatory activity in mouse RAW264.7 cells assessed as reduction in LPS-induced IL-6 secretion preincubated for 2 hrs followed by LPS addition and measured after 4 hrs by ELISA", "type": "functional, cell-based", "conditions": "not given", "how_it_was_run": "as §2", "values": [{"molecule": "CC(C)(O)[C@H]1CC[C@@](C)([C@H]2CC[C@]3(C)[C@@H]2[C@H](O)C[C@@H]2[C@@]4(C)CC/C(=N\\O)C(C)(C)[C@@H]4CC[C@]23C)O1", "Activity": "Dose-dependent effect"}]}, {"tested_on": "RAW264.7", "experiment": "Antiinflammatory activity in mouse RAW264.7 cells assessed as reduction in LPS-induced iNOS expression after 24 hrs by Western blot analysis", "type": "functional, cell-based", "conditions": "not given", "how_it_was_run": "(§3)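 RAW264.7 cells co-treated 24 h with LPS (1 μg/mL) plus test agent (10, 20, 30 μM) or hydrocortisone sodium succinate (20 μM). COX-2 and iNOS protein levels determined. Mean ± SD of three independent experiments; significance versus LPS-stimulated group.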", "values": [{"molecule": "CC(C)(O)[C@H]1CC[C@@](C)([C@H]2CC[C@]3(C)[C@@H]2[C@H](O)C[C@@H]2[C@@]4(C)CC/C(=N\\O)C(C)(C)[C@@H]4CC[C@]23C)O1", "Activity": "Dose-dependent effect"}]}, {"tested_on": "RAW264.7", "experiment": "Antiinflammatory activity in mouse RAW264.7 cells assessed as reduction in LPS-induced COX2 protein expression after 24 hrs by Western blot analysis", "type": "functional, cell-based", "conditions": "not given", "how_it_was_run": "as §3", "values": [{"molecule": "CC(C)(O)[C@H]1CC[C@@](C)([C@H]2CC[C@]3(C)[C@@H]2[C@H](O)C[C@@H]2[C@@]4(C)CC/C(=N\\O)C(C)(C)[C@@H]4CC[C@]23C)O1", "Activity": "Dose-dependent effect"}]}, {"tested_on": "RAW264.7", "experiment": "Inhibition of LPS-stimulated NFkappaB activation in mouse RAW264.7 cells assessed as reduction in LPS-induced IkappaB degradation at 10 to 30 uM after 2 hrs by Western blot analysis", "type": "cell-based", "conditions": "not given", "how_it_was_run": "as §1", "values": [{"molecule": "CC(C)(O)[C@H]1CC[C@@](C)([C@H]2CC[C@]3(C)[C@@H]2[C@H](O)C[C@@H]2[C@@]4(C)CC/C(=N\\O)C(C)(C)[C@@H]4CC[C@]23C)O1", "inhibition": "Active"}]}, {"tested_on": "RAW264.7", "experiment": "Inhibition of LPS-stimulated NFkappaB activation in mouse RAW264.7 cells assessed as reduction in LPS-induced IkappaB phosphorylation at 10 to 30 uM after 2 hrs by Western blot analysis", "type": "cell-based", "conditions": "not given", "how_it_was_run": "as §1", "values": [{"molecule": "CC(C)(O)[C@H]1CC[C@@](C)([C@H]2CC[C@]3(C)[C@@H]2[C@H](O)C[C@@H]2[C@@]4(C)CC/C(=N\\O)C(C)(C)[C@@H]4CC[C@]23C)O1", "inhibition": "Active"}]}, {"tested_on": "RAW264.7", "experiment": "Antiinflammatory activity in LPS-induced mouse RAW264.7 cells in presence of glucocorticoid receptor antagonist RU-486", "type": "functional, cell-based", "conditions": "not given", "values": [{"molecule": "CC(C)(O)[C@H]1CC[C@@](C)([C@H]2CC[C@]3(C)[C@@H]2[C@H](O)C[C@@H]2[C@@]4(C)CC/C(=N\\O)C(C)(C)[C@@H]4CC[C@]23C)O1", "Activity": "Active"}]}, {"tested_on": "RAW264.7", "experiment": "Inhibition of LPS-stimulated NFkappaB activation in mouse RAW264.7 cells assessed as reduction in LPS-induced IkappaB phosphorylation at 20 uM after 2 hrs by Western blot analysis", "type": "cell-based", "conditions": "not given", "how_it_was_run": "as §1", "values": [{"molecule": "C[C@]12CCC(=O)C=C1CC[C@@H]1[C@@H]2[C@@H](O)C[C@@]2(C)[C@H]1CC[C@]2(O)C(=O)COC(=O)CCC(=O)O", "inhibition": "Active"}]}, {"tested_on": "RAW264.7", "experiment": "Antiinflammatory activity in mouse RAW264.7 cells assessed as reduction in LPS-induced iNOS expression at 20 uM after 24 hrs by Western blot analysis", "type": "functional, cell-based", "conditions": "not given", "how_it_was_run": "as §3", "values": [{"molecule": "C[C@]12CCC(=O)C=C1CC[C@@H]1[C@@H]2[C@@H](O)C[C@@]2(C)[C@H]1CC[C@]2(O)C(=O)COC(=O)CCC(=O)O", "Activity": "Active"}]}, {"tested_on": "RAW264.7", "experiment": "Antiinflammatory activity in mouse RAW264.7 cells assessed as reduction in LPS-induced COX2 protein expression at 20 uM after 24 hrs by Western blot analysis", "type": "functional, cell-based", "conditions": "not given", "how_it_was_run": "as §3", "values": [{"molecule": "C[C@]12CCC(=O)C=C1CC[C@@H]1[C@@H]2[C@@H](O)C[C@@]2(C)[C@H]1CC[C@]2(O)C(=O)COC(=O)CCC(=O)O", "Activity": "Active"}]}]}
